# Measurements: ChEMBL document CHEMBL4024800, “α-Amino-β-carboxymuconate-ε-semialdehyde Decarboxylase (ACMSD) Inhibitors as Novel Modulators of De Novo Nicotinamide Adenine Dinucleotide (NAD+) Biosynthesis” (J Med Chem, 2018)
# The source made the active and inactive calls. The rule behind the calls is not given here.
# Legend:
# [1] = target: T1, 2-amino-3-carboxymuconate-6-semialdehyde decarboxylase (Homo sapiens, UniProt Q8TDX5); assay: Inhibition of human ACMSD expressed in Pichia pastoris using ACMS as substrate by coupled spectrophotometric assay
# Procedure, shortened: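 Recombinant enzyme purified from Pichia pastoris; ACMS substrate generated in a pre-assay mix from 10 μM 3-hydroxyanthranilic acid by Ralstonia metallidurans 3-hydroxyanthranilate 3,4-dioxygenase, formation monitored at 360 nm. Enzyme and compound then added together; activity from initial rate of absorbance decrease minus a no-enzyme control. Serial dilutions, 1.0% DMSO throughout. IC50 from concentration–response curves, mean ± SD of three independent experiments.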
# Target sequence in this assay (Q8TDX5 whole entry): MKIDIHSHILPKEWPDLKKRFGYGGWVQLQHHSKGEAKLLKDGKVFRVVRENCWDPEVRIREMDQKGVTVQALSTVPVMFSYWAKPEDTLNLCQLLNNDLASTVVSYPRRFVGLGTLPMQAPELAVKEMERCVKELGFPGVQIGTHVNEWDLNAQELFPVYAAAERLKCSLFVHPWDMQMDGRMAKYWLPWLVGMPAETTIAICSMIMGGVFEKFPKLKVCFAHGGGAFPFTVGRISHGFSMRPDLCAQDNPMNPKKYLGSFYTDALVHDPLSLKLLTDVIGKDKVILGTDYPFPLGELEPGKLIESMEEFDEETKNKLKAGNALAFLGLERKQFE
# [2] = target: T1, 2-amino-3-carboxymuconate-6-semialdehyde decarboxylase; assay: Inhibition of ACMSD in human primary hepatocytes assessed as increase in intracellular NAD+ levels at 5 uM after 48 hrs by NAD/NADH-Glo assay; assay type: cell-based
# Target sequence in this assay (Q8TDX5 whole entry, looked up): as the sequence (Q8TDX5 whole entry) above
# Homo sapiens [3] = species: Homo sapiens; assay: Activity at PPAR (unknown origin)
# Procedure, shortened: (§1)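 Eight-point serial dilutions tested in an in-house AlphaScreen-based nuclear receptor panel; activity derived from nonlinear regression curves.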
# Homo sapiens [4] = species: Homo sapiens; assay: Activity at LXR (unknown origin); procedure, shortened: as §1
# [5] = target: T2, Vitamin D3 receptor (Homo sapiens) (UniProt P11473); assay: Activity at VDR (unknown origin); procedure, shortened: as §1
# T2 sequence (whole entry): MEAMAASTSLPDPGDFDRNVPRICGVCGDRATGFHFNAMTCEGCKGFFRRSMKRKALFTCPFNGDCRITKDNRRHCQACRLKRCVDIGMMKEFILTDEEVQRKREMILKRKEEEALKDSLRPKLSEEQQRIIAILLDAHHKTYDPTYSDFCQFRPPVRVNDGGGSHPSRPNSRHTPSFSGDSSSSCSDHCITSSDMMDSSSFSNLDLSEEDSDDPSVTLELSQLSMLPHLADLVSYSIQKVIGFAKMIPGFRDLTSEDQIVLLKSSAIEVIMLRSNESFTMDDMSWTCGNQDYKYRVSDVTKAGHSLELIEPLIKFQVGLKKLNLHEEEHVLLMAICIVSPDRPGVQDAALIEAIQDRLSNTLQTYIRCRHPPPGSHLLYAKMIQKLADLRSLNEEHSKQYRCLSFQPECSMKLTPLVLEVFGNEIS
# [6] = target: T3, Glucocorticoid receptor (Homo sapiens) (UniProt P04150); assay: Activity at GR (unknown origin); procedure, shortened: as §1
# T3 sequence (whole entry): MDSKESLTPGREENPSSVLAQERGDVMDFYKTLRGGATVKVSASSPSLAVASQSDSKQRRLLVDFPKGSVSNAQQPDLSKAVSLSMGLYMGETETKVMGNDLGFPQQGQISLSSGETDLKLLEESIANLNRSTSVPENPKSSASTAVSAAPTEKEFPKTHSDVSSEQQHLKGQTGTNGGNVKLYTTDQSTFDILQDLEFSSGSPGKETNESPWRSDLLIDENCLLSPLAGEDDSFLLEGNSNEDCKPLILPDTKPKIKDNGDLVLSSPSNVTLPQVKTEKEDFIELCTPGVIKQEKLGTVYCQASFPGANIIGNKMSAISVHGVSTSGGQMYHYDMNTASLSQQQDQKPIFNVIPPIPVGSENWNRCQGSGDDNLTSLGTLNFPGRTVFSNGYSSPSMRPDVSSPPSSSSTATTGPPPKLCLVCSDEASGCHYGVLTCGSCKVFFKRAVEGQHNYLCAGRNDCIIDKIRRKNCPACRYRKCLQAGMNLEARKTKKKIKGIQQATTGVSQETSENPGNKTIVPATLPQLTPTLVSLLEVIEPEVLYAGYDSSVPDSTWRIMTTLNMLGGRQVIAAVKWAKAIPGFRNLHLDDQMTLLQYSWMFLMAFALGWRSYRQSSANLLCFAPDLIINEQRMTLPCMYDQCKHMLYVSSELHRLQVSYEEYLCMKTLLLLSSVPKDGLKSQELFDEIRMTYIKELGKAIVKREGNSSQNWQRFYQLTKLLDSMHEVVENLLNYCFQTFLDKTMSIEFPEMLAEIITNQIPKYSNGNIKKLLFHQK
# Homo sapiens [7] = species: Homo sapiens; assay: Activity at RXR (unknown origin); procedure, shortened: as §1
# [8] = target: T4, Bile acid receptor (Homo sapiens) (UniProt Q96RI1); assay: Activity at FXR (unknown origin); procedure, shortened: as §1
# T4 sequence (whole entry): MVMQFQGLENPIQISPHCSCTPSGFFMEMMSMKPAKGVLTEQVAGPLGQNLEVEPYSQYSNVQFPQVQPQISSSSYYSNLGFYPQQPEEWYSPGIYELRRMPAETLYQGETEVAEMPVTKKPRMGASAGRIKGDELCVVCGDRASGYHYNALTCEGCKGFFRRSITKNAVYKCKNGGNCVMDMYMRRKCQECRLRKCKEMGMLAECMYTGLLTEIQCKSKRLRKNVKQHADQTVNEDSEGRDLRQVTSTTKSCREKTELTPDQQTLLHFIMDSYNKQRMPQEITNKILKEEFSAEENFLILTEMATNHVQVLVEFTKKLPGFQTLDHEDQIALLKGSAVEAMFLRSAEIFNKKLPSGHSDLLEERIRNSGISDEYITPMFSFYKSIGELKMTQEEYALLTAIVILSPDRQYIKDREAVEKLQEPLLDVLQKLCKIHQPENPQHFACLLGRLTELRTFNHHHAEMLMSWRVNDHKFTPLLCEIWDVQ
# Homo sapiens [9] = species: Homo sapiens; assay: Activity at TR (unknown origin); procedure, shortened: as §1
# [10] = Solubility of compound in PBS buffer at pH 7.4 after 24 hrs by UV/vis-spectroscopic analysis; assay type: physicochemical
# Procedure, shortened: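 Compound in PBS pH 7.4 with 1% DMSO mixed, incubated 24 h and vacuum-filtered; filtrate read by UV/vis and relative solubility calculated from summed readings against a standard. Reported in mg/mL.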
# [11] = Apparent passive permeability from apical to basolateral side in MDCK2-MDR1 cells at 3 uM after 90 mins by LC-MS/MS analysis; assay type: ADME, cell-based, Canis lupus familiaris; conditions: dog, MDCK-MDR1
# Procedure, shortened: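 MDCKII-MDR1 monolayers, HBSS transport medium pH 7.4; compound 3 μM for 90 min, run with and without a P-gp inhibitor, n = 3. Quantified by LC-MS/MS as analyte/internal-standard peak-area ratio; monolayer integrity checked with Lucifer yellow. Papp given in nm/sec, A>B.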
# Cytochrome P450 2C19 = Cytochrome P450 2C19 (Homo sapiens, UniProt P33261); assay: Inhibition of recombinant human CYP2C19 expressed in baculosomes expression system using fluorogenic-BOMCC as substrate by fluorescent homogeneous assay; assay type: ADME
# Cytochrome P450 2C19, sequence (P33261 whole entry): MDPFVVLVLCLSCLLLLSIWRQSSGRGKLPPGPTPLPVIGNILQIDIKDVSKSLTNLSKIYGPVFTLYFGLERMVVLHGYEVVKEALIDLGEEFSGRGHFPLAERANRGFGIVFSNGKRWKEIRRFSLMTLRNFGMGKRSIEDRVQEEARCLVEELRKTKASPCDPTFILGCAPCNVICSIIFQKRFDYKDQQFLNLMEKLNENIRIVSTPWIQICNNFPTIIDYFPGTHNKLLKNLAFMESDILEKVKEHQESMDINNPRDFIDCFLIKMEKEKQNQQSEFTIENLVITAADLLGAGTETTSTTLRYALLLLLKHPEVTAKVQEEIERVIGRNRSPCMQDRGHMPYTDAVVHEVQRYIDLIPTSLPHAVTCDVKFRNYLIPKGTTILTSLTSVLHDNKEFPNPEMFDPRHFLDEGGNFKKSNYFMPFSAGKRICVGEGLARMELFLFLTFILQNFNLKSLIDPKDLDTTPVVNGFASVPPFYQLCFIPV
# Procedure, shortened: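 Recombinant CYP baculosomes with fluorogenic substrates, at concentrations below their Km; homogeneous fluorescence read-out, run in triplicate. IC50 classes: <1 μM potent, 1–10 μM moderate, >10 μM weak or none.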
# [12] = target: Voltage-gated inwardly rectifying potassium channel KCNH2 (Homo sapiens, UniProt Q12809); assay: Displacement of red fluorescent channel ligand tracer from human ERG expressed in CHO cell membranes
# Voltage-gated inwardly rectifying potassium channel KCNH2, sequence (Q12809 whole entry): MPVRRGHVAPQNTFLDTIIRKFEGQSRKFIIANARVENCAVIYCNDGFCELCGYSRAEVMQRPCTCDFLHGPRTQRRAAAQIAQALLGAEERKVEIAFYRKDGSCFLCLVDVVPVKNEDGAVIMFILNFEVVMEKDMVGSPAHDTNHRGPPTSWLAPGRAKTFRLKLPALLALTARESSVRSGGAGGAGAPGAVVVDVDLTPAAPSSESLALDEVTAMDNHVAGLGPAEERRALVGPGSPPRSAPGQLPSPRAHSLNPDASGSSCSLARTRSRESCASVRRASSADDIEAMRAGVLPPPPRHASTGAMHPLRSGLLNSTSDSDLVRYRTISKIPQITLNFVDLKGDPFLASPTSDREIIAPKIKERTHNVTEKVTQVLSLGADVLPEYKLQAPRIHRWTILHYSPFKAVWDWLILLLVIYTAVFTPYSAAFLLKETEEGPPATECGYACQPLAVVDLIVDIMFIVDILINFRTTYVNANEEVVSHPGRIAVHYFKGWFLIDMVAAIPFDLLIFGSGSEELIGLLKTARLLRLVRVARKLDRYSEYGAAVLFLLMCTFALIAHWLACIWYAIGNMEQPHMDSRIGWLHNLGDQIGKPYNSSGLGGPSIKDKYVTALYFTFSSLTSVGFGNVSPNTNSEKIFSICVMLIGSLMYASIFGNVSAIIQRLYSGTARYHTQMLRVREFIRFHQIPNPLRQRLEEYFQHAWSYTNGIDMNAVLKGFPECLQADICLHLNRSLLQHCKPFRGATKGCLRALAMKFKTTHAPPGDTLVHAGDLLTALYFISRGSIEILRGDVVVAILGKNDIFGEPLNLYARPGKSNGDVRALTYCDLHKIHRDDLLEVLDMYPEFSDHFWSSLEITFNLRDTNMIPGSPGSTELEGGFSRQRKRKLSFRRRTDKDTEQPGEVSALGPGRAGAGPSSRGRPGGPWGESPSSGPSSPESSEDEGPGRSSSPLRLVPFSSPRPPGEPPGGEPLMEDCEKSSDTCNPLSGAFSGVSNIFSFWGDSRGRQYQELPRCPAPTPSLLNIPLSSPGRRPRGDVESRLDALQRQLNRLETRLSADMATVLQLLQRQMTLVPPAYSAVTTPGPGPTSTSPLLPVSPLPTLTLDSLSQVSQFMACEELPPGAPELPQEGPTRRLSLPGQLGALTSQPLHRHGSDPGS
# Procedure, shortened: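 Fluorescence polarisation kit: membranes from CHO cells stably expressing hERG, with a red fluorescent high-affinity tracer; competitors detected by tracer displacement, seen as lowered polarisation. Final DMSO 1%; E-4031 reference.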
# HepG2 = assay: Cytotoxicity against human HepG2 cells assessed as reduction in cell viability after 4 hrs by celltiter-glo assay; assay type: cell-based; conditions: hepg2, 4 h
# Procedure, shortened: (§2)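 HepG2 or AML12 cells, 5 × 10^3 per well, exposed to compound for 4 h at 37 °C. Viability read as ATP by CellTiter-Glo luminescence; tamoxifen control.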
# [13] = Cytotoxicity against mouse AML-12 cells assessed as reduction in cell viability after 4 hrs by celltiter-glo assay; assay type: cell-based; conditions: aml-12, 4 h; procedure, shortened: as §2
# [14] = target: T5, Nuclear receptor subfamily 1 group I member 2 (Homo sapiens, UniProt O75469); assay: Activity at PXR (unknown origin); procedure, shortened: as §1
# T5 sequence (O75469 whole entry): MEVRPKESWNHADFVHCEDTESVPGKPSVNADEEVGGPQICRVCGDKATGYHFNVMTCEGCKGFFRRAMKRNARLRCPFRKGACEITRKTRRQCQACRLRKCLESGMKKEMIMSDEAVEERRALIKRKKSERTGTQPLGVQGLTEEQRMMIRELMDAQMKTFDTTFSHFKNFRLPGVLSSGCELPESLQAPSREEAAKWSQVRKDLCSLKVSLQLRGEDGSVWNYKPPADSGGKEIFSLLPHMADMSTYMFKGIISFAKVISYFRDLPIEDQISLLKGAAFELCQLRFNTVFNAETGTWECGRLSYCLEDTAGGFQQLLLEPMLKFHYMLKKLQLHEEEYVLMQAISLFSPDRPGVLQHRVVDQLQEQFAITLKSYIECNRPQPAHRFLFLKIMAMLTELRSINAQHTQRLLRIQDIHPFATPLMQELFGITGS
# [15] = AUClast in CD1 mouse at 0.5 mg/kg, iv measured up to 24 hrs post dose; assay type: ADME, organism-based; parameters: dose 0.5 mg/kg, time < 24 hr, route intravenous; conditions: in vivo
# Procedure, shortened: (§3)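 Mice given 0.5 mg/kg IV in saline containing 5% (v/v) DMSO and 20% (v/v) PEG400; blood pharmacokinetic parameters reported as means.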
# [16] = Clearance in CD1 mouse at 0.5 mg/kg, iv measured up to 24 hrs post dose; assay type: ADME, organism-based; conditions: in vivo; procedure, shortened: as §3
# [17] = Volume of distribution at steady state in CD1 mouse at 0.5 mg/kg, iv measured up to 24 hrs post dose; assay type: ADME, organism-based; conditions: in vivo, read-out: Vdss; procedure, shortened: as §3
# [18] = Half life in CD1 mouse at 0.5 mg/kg, iv measured up to 24 hrs post dose; assay type: ADME, organism-based; conditions: in vivo; procedure, shortened: as §3
# [19] = Cmax in CD1 mouse at 5 mg/kg, po measured up to 8 hrs after dose; assay type: ADME, organism-based; parameters: dose 5 mg/kg, route oral; conditions: in vivo
# Procedure, shortened: (§4)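 Mice dosed orally at 5 mg/kg in 0.5% (w/v) HPMC in water with 5% (v/v) DMSO; blood, liver and kidney concentrations followed to 8 h. AUC0–8h given in h·ng/mL; parameters reported as means.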
# [20] = Tmax in CD1 mouse at 5 mg/kg, po measured up to 8 hrs post dose; assay type: ADME, organism-based; conditions: in vivo; procedure, shortened: as §4
# [21] = Oral bioavailability in CD1 mouse at 5 mg/kg measured up to 8 hrs after dose; assay type: ADME, organism-based; conditions: in vivo; procedure, shortened: as §4
# [22] = AUClast in mouse liver at 5 mg/kg, po measured up to 8 hrs post dose; assay type: ADME, organism-based; parameters: dose 5 mg/kg, time < 8 hr, route oral; procedure, shortened: as §4
# [23] = AUClast in mouse kidney at 5 mg/kg, po measured up to 8 hrs post dose; assay type: ADME, organism-based; parameters: time < 8 hr, dose 5 mg/kg, route oral; procedure, shortened: as §4
# [24] = AUClast in mouse blood at 5 mg/kg, po measured up to 8 hrs post dose; assay type: ADME, organism-based; parameters: time < 8 hr, dose 5 mg/kg, route oral; procedure, shortened: as §4
# [25] = Drug uptake in mouse central nervous system at 5 mg/kg, po; assay type: ADME, organism-based; conditions: in vivo
# [26] = Drug uptake in mouse central nervous system at 5 mg/kg, po in presence of P-gp inhibitor Elacridar; assay type: ADME, organism-based; conditions: in vivo
# [27] = target: Kynurenine 3-monooxygenase (Rattus norvegicus, UniProt O88867); assay: Inhibition of rat liver KMO using [3,5-3H]-kynurenine substrate
# Kynurenine 3-monooxygenase, sequence (O88867 whole entry): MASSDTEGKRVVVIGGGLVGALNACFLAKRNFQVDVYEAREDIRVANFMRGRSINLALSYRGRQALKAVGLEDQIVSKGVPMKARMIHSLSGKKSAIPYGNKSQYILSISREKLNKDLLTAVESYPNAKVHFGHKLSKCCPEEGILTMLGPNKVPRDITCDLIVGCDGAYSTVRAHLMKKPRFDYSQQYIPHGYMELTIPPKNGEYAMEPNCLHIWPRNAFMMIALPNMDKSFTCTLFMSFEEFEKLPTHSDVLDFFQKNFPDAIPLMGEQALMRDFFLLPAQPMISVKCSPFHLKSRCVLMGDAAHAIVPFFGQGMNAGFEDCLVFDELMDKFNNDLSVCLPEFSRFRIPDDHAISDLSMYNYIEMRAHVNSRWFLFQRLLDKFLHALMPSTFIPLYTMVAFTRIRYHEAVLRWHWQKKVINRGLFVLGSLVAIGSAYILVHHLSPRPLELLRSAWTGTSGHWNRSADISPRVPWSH
compound,measurement,setting,value
O=C(O)c1cccc(CSc2nc(-c3ccccc3)c(Cl)c(=O)[nH]2)c1,IC50,[1],0.151 µM
N#Cc1c(-c2ccccc2)nc(SCc2ccccc2)[nH]c1=O,IC50,[1],4.45 µM
N#Cc1c(-c2cccs2)nc(SCc2cccc(-c3nnn[nH]3)c2)[nH]c1=O,inhibition,[2],Active
same,Activity,Homo sapiens [3],inactive
same,Activity,Homo sapiens [4],inactive
same,Activity,[5],inactive
same,Activity,[6],inactive
same,Activity,Homo sapiens [7],inactive
same,Activity,[8],inactive
same,Activity,Homo sapiens [9],inactive
N#Cc1c(C2CCCCC2)nc(SCc2cccc(C(=O)O)c2)[nH]c1=O,IC50,[1],0.089 µM
N#Cc1c(-c2cccs2)nc(SCc2cccc(-c3nn[nH]n3)c2)[nH]c1=O,IC50,[1],0.003 µM
same,solubility at 24 h,[10],1000 µg/mL
same,"Papp A→B at 1.5 h, 3 µM",[11],0.584 ×10⁻⁶ cm/s
same,IC50,Cytochrome P450 2C19,0.1 µM
same,inhibition (INH),[12],Not Active
same,Activity,HepG2,Non-Toxic
same,Activity,[13],Non-Toxic
same,Activity,[14],Not Active
same,AUC(0-t) at 24 h,[15],6900 ng·h/mL
same,clearance,[16],1.2 mL/min/kg
same,Vd,[17],0.306 L/kg
same,half-life,[18],4.02 h
same,Cmax,[19],255 ng/mL
same,Tmax,[20],2 h
same,bioavailability,[21],2.3%
same,AUC(0-t) at 8 h,[22],4290 ng·h/mL
same,AUC(0-t) at 8 h,[23],2830 ng·h/mL
same,AUC(0-t) at 8 h,[24],1620 ng·h/mL
same,Drug uptake,[25],Not Active
same,Drug uptake,[26],Not Active
N#Cc1c(-c2cccs2)nc(SCc2cccc(C(=O)O)c2)[nH]c1=O,IC50,[1],0.02 µM
O=C(O)c1cccc(CSc2nc(-c3ccccc3)c(Br)c(=O)[nH]2)c1,IC50,[1],0.099 µM
Cc1nc(SCc2cccc(C(=O)O)c2)[nH]c(=O)c1C#N,IC50,[1],1.9 µM
N#Cc1c(-c2ccccc2)nc(SCc2cccc(C(=O)O)c2)[nH]c1=O,IC50,[1],0.045 µM
N#Cc1c(-c2cccs2)nc(SCc2cccc(C(=O)NO)c2)[nH]c1=O,IC50,[1],1.75 µM
O=C(O)c1cccc(CSc2nc(-c3ccccc3)cc(=O)[nH]2)c1,IC50,[1],1.05 µM
O=C(O)C1CC1C(=O)c1ccc(Cl)c(Cl)c1 (stereo not given),IC50,[27],0.02 µM
N#Cc1c(Cl)nc(SCc2cccc(C(=O)O)c2)nc1-c1ccccc1,IC50,[1],0.316 µM
N#Cc1c(-c2cccs2)nc(SCc2cccc(-c3noc(C(F)(F)F)n3)c2)[nH]c1=O,IC50,[1],3.35 µM
